Tests used:
[1] = test system: A549; assay: Antiproliferative activity against human A549 cells assessed as inhibition of cell growth measured after 72 hrs by CCK-8 assay; type: functional, cell-based; conditions: A549, 72 h
Summary of the method: (§1)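 Cells seeded at 3000 cells/well in 96-well plates and treated with graded compound concentrations one day later for 72 h. CCK-8 was added for 1–4 h and absorbance read at 450 nm. Lung cancer lines were kept in RPMI 1640 with 10% fetal calf serum at 37 °C and 5% CO₂.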

[2] = test system: NCI-H1975; assay: Antiproliferative activity against human NCI-H1975 cells assessed as inhibition of cell growth measured after 72 hrs by CCK-8 assay; type: functional, cell-based; conditions: NCI-H1975, 72 h; summary of the method: as §1
[3] = test system: PC-9; assay: Antiproliferative activity against human PC-9 cells assessed as inhibition of cell growth measured after 72 hrs by CCK-8 assay; type: functional, cell-based; conditions: PC-9, 72 h; summary of the method: as §1
[4] = test system: BaF3; assay: Antiproliferative activity against mouse BaF3 cells assessed as inhibition of cell growth measured after 72 hrs by CCK-8 assay; type: functional, cell-based; conditions: BaF3, 72 h; summary of the method: as §1
[5] = Antiproliferative activity against human PB1 cells assessed as inhibition of cell growth measured after 72 hrs by CCK-8 assay; type: functional, cell-based; conditions: PB1, 72 h; summary of the method: as §1
[6] = test system: HEK-293T; assay: Cytotoxicity against human HEK293T cells assessed as inhibition of cell growth measured after 72 hrs by CCK-8 assay; type: cell-based; summary of the method: as §1
[7] = test system: BJ; assay: Cytotoxicity against human BJ cells assessed as inhibition of cell growth measured after 72 hrs by CCK-8 assay; type: cell-based; summary of the method: as §1
[8] = test system: HCC827; assay: Antiproliferative activity against human HCC827 cells assessed as inhibition of cell growth measured after 72 hrs by CCK-8 assay; type: functional, cell-based; conditions: HCC827, 72 h; summary of the method: as §1

Row | SMILES | IC50 [1] [nM] | IC50 [2] [nM] | IC50 [3] [nM] | IC50 [4] [nM] | IC50 [8] [nM] | IC50 [5] [nM] | IC50 [6] [nM] | IC50 [7] [nM]
1 | C=CC(=O)Nc1cc2c(Nc3ccc(F)c(Cl)c3)ncnc2cc1OCCCN1CCOCC1 [CANERTINIB] | 7160 | 11.3 | 0.859 | 9.2 | 0.378 | 70.2 | 6000 | 5610
2 | C=CC(=O)Nc1cc2c(Nc3ccc(F)c(Cl)c3)ncnc2cc1OCCCN1CCN(C(=O)CCNc2cccc3c2C(=O)N(C2CCC(=O)NC2=O)C3=O)CC1 (stereo not drawn) |  | 110 | 0.977 |  |  | 163 | > 10000 | > 10000
3 | C=CC(=O)Nc1cc2c(Nc3ccc(F)c(Cl)c3)ncnc2cc1OCCCN1CCNCC1 |  | 162 | 1.11 |  |  | 33.4 | 21800 | 2740
4 | C=CC(=O)Nc1cc2c(Nc3ccc(F)c(Cl)c3)ncnc2cc1OCCCN1CCN(C(=O)CNc2cccc3c2C(=O)N(C2CCC(=O)NC2=O)C3=O)CC1 (stereo not drawn) |  | 234 | 5 |  |  | 190 | > 10000 | > 10000

More lines, main results first:

Row | IC50 [1] [nM] | IC50 [2] [nM] | IC50 [3] [nM] | IC50 [4] [nM] | IC50 [8] [nM] | SMILES | IC50 [5] [nM] | IC50 [6] [nM] | IC50 [7] [nM]
5 |  | 35.4 | 0.452 |  |  | C=CC(=O)Nc1cc2c(Nc3ccc(F)c(Cl)c3)ncnc2cc1OCCCN1CCN(C(=O)CCCCNc2cccc3c2C(=O)N(C2CCC(=O)NC2=O)C3=O)CC1 (stereo not drawn) | 122 | > 10000 | > 10000
6 |  | 209 | 1.38 |  |  | C=CC(=O)Nc1cc2c(Nc3ccc(F)c(Cl)c3)ncnc2cc1OCCCN1CCN(C(=O)CCCNc2cccc3c2C(=O)N(C2CCC(=O)NC2=O)C3=O)CC1 (stereo not drawn) | 146 | 14700 | > 10000

— ChEMBL document CHEMBL4825665, “Effective degradation of EGFRL858R+T790M mutant proteins by CRBN-based PROTACs through both proteosome and autophagy/lysosome degradation systems” (Eur J Med Chem, 2021)
